Common to all, as to assay type: cell-based
Assay [1] addresses Sodium-dependent dopamine transporter (Homo sapiens, UniProt Q01959). In words: Displacement of [3H]WIN-35428 from human recombinant DAT expressed in BacMam virus-transduced cells by scintillation proximity assay. A general note: Loss of bound radioactivity is the signal in a displacement assay; it reports binding, not function.
In assay [2] the target is Sodium-dependent noradrenaline transporter (Homo sapiens, UniProt P23975). As to the kind of experiment: Displacement of [3H]nisoxetine from human recombinant NET expressed in BacMam virus-transduced cells by scintillation proximity assay. The procedure, abridged:
(§1)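 BacMam-transduced membranes in SPA format. SERT: 1 mg/mL beads, 6 μg/mL membranes, 3 nM [3H]citalopram. NET: 2 mg/mL beads, 40 μg/mL membranes, 10 nM [3H]nisoxetine. Incubated overnight at room temperature; pKi from pIC50 by Cheng-Prusoff.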

The target of assay [3] is Sodium-dependent serotonin transporter (Homo sapiens, UniProt P31645). As to the kind of experiment: Displacement of [3H]citalopram from human recombinant SERT expressed in BacMam virus-transduced cells by scintillation proximity assay. In outline: as §1

In general, Ki refers to a dissociation constant, usually derived from enzyme kinetics or from competition with a known ligand. Usually pKi stands for the Ki on a negative log10 scale, so that one unit is a factor of ten.

Sodium-dependent noradrenaline transporter, sequence (P23975 whole entry): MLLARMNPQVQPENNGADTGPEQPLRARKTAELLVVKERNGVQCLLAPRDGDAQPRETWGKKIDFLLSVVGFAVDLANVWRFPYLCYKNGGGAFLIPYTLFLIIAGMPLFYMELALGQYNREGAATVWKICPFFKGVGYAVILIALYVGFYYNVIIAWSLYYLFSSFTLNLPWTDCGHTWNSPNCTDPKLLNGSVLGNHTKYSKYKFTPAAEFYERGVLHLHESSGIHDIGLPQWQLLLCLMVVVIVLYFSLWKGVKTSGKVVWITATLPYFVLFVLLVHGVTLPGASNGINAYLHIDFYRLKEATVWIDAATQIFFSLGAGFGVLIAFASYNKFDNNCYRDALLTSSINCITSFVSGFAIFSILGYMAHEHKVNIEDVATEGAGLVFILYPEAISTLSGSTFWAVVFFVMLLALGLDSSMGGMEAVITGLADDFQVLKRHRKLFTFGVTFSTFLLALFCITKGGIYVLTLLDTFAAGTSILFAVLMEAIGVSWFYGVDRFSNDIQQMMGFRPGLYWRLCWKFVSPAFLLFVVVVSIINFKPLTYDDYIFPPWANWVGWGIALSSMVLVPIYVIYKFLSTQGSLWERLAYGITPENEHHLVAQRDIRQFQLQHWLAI
Sodium-dependent dopamine transporter, sequence (Q01959 whole entry): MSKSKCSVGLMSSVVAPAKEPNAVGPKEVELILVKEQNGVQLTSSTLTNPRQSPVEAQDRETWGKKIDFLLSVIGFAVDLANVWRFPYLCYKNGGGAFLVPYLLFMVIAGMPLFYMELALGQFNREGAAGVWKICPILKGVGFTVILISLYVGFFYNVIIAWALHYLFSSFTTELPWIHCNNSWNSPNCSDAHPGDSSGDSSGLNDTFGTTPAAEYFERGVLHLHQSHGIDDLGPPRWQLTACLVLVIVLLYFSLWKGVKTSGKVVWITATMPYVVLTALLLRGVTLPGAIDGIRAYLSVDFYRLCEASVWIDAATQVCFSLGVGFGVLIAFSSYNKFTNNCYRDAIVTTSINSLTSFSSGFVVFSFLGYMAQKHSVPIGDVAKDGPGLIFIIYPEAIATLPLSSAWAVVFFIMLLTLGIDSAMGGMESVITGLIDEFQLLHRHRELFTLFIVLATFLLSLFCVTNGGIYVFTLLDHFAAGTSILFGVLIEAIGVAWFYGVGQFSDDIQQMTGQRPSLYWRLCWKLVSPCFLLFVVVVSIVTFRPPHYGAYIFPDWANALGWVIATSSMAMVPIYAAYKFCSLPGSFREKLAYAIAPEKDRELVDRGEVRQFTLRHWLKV
Sodium-dependent serotonin transporter, sequence (P31645 whole entry): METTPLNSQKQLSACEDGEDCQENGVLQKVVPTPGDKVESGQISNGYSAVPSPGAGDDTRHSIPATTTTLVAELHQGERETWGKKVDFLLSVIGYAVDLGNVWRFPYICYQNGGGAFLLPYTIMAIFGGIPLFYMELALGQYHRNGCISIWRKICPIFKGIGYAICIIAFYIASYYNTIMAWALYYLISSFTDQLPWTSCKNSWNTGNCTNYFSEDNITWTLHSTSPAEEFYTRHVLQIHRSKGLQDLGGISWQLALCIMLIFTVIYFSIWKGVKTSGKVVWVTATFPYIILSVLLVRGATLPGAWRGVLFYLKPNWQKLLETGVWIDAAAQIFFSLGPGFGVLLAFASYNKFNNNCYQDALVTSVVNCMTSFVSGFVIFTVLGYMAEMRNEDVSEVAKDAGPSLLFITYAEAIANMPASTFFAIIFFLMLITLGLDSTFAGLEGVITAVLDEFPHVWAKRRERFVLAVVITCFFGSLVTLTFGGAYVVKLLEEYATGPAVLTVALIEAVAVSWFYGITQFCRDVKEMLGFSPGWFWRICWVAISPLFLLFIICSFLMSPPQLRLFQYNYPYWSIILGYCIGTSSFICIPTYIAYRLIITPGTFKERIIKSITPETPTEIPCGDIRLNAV

For `COC[C@H]1[C@@H]2CNC[C@@]21c1ccc2ccccc2c1` (stereo in doubt), the inhibition constant (Ki) in assay [1] was 50.1 nM; in assay [2] it was 1 nM; in assay [3], 0.158 nM.

In the case of `OCC[C@H]1[C@@H]2CNC[C@]12c1ccc(Cl)c(Cl)c1` (racemic), the results for the inhibition constant Ki in assay [1], in assay [2] and in assay [3] were 79.4 nM, 7.94 nM and 2.51 nM, respectively.

As to `CC(C)OC[C@H]1[C@@H]2CNC[C@@]21c1ccc(Cl)c(Cl)c1` (relative stereo), the inhibition constant Ki in assay [1] was 251 nM; in assay [2], 200 nM; in assay [3] it was 39.8 nM.

Consider `CSC[C@H]1[C@@H]2CNC[C@@]21c1ccc(Cl)c(Cl)c1` (relative stereo), for which the inhibitory constant (Ki) is 39.8 nM in assay [1], 1.58 nM in assay [2] and 0.398 nM in assay [3].

As for `OC[C@@H]1[C@@H]2CNC[C@]12c1ccc(Cl)c(Cl)c1` (racemic), the values for the inhibition constant (Ki) in assay [1], in assay [2] and in assay [3] were 479 nM, 182 nM and 51.3 nM, respectively.

On to `Clc1ccc([C@]23CNC[C@H]2[C@@H]3COC2CCCCC2)cc1Cl` (racemic), for which the inhibitory constant (Ki) is 20 nM in assay [1], 2 nM in assay [2] and 1 nM in assay [3].

For the molecule `Clc1ccc([C@]23CNC[C@H]2[C@@H]3COC2CCCC2)cc1Cl` (stereo in doubt), the results for the Ki in assay [1], in assay [2] and in assay [3] were 6.31 nM, 0.794 nM and 0.501 nM, respectively.

Turning to `Cc1csc(C[C@H]2[C@@H]3CNC[C@@]32c2ccc(Cl)c(Cl)c2)n1` (stereo in doubt), the negative-log Ki (pKi) in assay [1] is on record as 7.7. Besides, the Ki in assay [2] is 0.316 nM; in assay [3], 0.2 nM.

For the molecule `CCOC[C@H]1[C@@H]2CN(C)C[C@]12c1ccc(Cl)c(Cl)c1` (relative stereo), the values for the inhibition constant (Ki) in assay [1], in assay [2] and in assay [3] were 39.8 nM, 15.8 nM and 1.26 nM, respectively.

For `Clc1ccc([C@@]23CNC[C@@H]2[C@H]3COC2CCC2)cc1Cl` (stereo in doubt), the inhibitory constant (Ki) in assay [1] is 251 nM; in assay [2], 158 nM; in assay [3] it was 25.1 nM.

As for `CCC(C)OC[C@]1(c2ccc(Cl)c(Cl)c2)[C@@H]2CNC[C@@H]21` (mixture of isomers), the Ki in assay [1] was 7.94 nM; in assay [2], 2 nM; in assay [3] it was 0.251 nM.

`CSC[C@H]1[C@@H]2CNC[C@@]21c1ccc(Cl)c(Cl)c1` (stereo in doubt): the Ki was 79.4 nM in assay [1], 5.01 nM in assay [2] and 0.794 nM in assay [3].

As for `Clc1ccc([C@]23CNC[C@H]2[C@H]3COCC2CC2)cc1Cl` (racemic), the Ki was 501 nM in assay [1], 126 nM in assay [2] and 31.6 nM in assay [3].

Take `Clc1ccc([C@]23CNC[C@H]2[C@@H]3COC2CCC2)cc1Cl` (stereo in doubt): the inhibitory constant (Ki) was 12.6 nM in assay [1], 1.26 nM in assay [2] and 0.631 nM in assay [3].

Take `CC(C)OCC[C@]1(c2ccc(Cl)c(Cl)c2)[C@@H]2CNC[C@@H]21`: the inhibition constant (Ki) in assay [1] is 6.31 nM; in assay [2], 1.58 nM; in assay [3], 0.316 nM.

`Clc1ccc([C@]23CNC[C@H]2[C@@H]3COC2CCC2)cc1Cl` (relative stereo): the Ki in assay [1] was 3.98 nM; in assay [2], 0.501 nM; in assay [3] it was 0.316 nM.

For `CCC[C@H]1[C@@H]2CNC[C@]12c1ccc(Cl)c(Cl)c1` (racemic), the inhibitory constant (Ki) is 25.1 nM in assay [1], 2 nM in assay [2] and 1 nM in assay [3].

As for `CCCOC[C@@H]1[C@H]2CNC[C@]21c1ccc(Cl)c(Cl)c1` (stereo in doubt), the Ki in assay [1] was 12.6 nM; in assay [2], 0.631 nM; in assay [3] it was 0.251 nM.

As for `CCOCC[C@H]1[C@@H]2CNC[C@]12c1ccc(Cl)c(Cl)c1` (racemic), the Ki in assay [1] was 79.4 nM; in assay [2], 3.98 nM; in assay [3], 0.794 nM.

On to `CCCOC[C@H]1[C@@H]2CNC[C@@]21c1ccc(Cl)c(Cl)c1` (relative stereo), for which the inhibition constant Ki in assay [1] was 251 nM; in assay [2], 31.6 nM; in assay [3], 9.55 nM.

Regarding `Fc1ccc(OC[C@H]2[C@@H]3CNC[C@@]32c2ccc(Cl)c(Cl)c2)cc1` (racemic), the Ki in assay [1] is 79.4 nM; in assay [2], 39.8 nM; in assay [3], 1.26 nM.

For the molecule `Clc1ccc([C@]23CNC[C@H]2[C@@H]3COCC2CC2)cc1Cl` (relative stereo), the inhibitory constant (Ki) was 200 nM in assay [1], 15.8 nM in assay [2] and 5.01 nM in assay [3].

Take `Cc1cnc([C@H]2[C@@H]3CNC[C@@]32c2ccc(Cl)c(Cl)c2)o1` (racemic): the Ki in assay [1] was 126 nM; in assay [2], 20 nM; in assay [3], 15.8 nM.

In the case of `COCC[C@H]1[C@]2(C)CNC[C@]12c1ccc(Cl)c(Cl)c1` (racemic), the Ki was 63.1 nM in assay [1], 3.16 nM in assay [2] and 0.794 nM in assay [3].

For `COCC[C@H]1[C@@]2(c3ccc(Cl)c(Cl)c3)CNC[C@]12C` (relative stereo), the figures for the inhibitory constant (Ki) in assay [1], in assay [2] and in assay [3] were 126 nM, 1000 nM and 31.6 nM, respectively.

Regarding `CN(C)C[C@H]1[C@@H]2CNC[C@@]21c1ccc(Cl)c(Cl)c1` (racemic), the Ki in assay [1] is 631 nM; in assay [2], 31.6 nM; in assay [3], 3.98 nM.

`Clc1ccc([C@@]23CNC[C@@H]2[C@H]3COC2CCCC2)cc1Cl` (stereo in doubt): the Ki in assay [1] is 100 nM; in assay [2], 12.6 nM; in assay [3], 7.94 nM.

As to `Clc1ccc([C@]23CNC[C@H]2[C@@H]3COCC2CC2)cc1Cl` (stereo in doubt), the inhibition constant Ki in assay [1] is 25.1 nM; in assay [2] it was 1.95 nM; in assay [3], 0.955 nM.

With `COC[C@@H]1[C@@H]2CNC[C@]12c1ccc(Cl)c(Cl)c1` (racemic), the Ki is 661 nM in assay [1], 1290 nM in assay [2] and 72.4 nM in assay [3].

For `Clc1ccc([C@]23CNC[C@H]2[C@@H]3COC2CCCC2)cc1Cl` (relative stereo), the values for the Ki in assay [1], in assay [2] and in assay [3] were 2.51 nM, 0.158 nM and 0.251 nM, respectively.

Consider `CCCOC[C@H]1[C@@H]2CNC[C@@]21c1ccc(Cl)c(Cl)c1` (stereo in doubt), for which the Ki is 20 nM in assay [1], 0.501 nM in assay [2] and 0.501 nM in assay [3].

`CC(C)OC[C@H]1[C@@H]2CNC[C@@]21c1ccc(Cl)c(Cl)c1` (stereo in doubt): the inhibition constant (Ki) in assay [1] was 7.94 nM; in assay [2] it was 0.398 nM; in assay [3], 0.2 nM.

On to `Clc1ccc([C@@]2(CCOC3CCC3)[C@@H]3CNC[C@@H]32)cc1Cl`, for which the Ki in assay [1] is 6.31 nM; in assay [2], 3.98 nM; in assay [3], 0.2 nM.

As for `CCC(C)OCC[C@]1(c2ccc(Cl)c(Cl)c2)[C@@H]2CNC[C@@H]21` (mixture of isomers), the Ki in assay [1] was 5.01 nM; in assay [2], 3.98 nM; in assay [3], 0.316 nM.

Take `COC[C@@H]1[C@H]2CNC[C@]21c1ccc(Cl)c(Cl)c1` (stereo in doubt): the inhibition constant (Ki) in assay [1] was 513 nM; in assay [2], 224 nM; in assay [3], 25.7 nM.

In the case of `COC[C@H]1[C@@H]2CNC[C@@]21c1ccc2ccccc2c1` (relative stereo), the Ki was 398 nM in assay [1], 316 nM in assay [2] and 12.6 nM in assay [3].

The values above are taken from ChEMBL document CHEMBL1157620, “1-(Aryl)-6-[alkoxyalkyl]-3-azabicyclo[3.1.0]hexanes and 6-(aryl)-6-[alkoxyalkyl]-3-azabicyclo[3.1.0]hexanes: a new series of potent and selective triple reuptake inhibitors” (J Med Chem, 2010).
